Results published in ChEMBL document CHEMBL1833916, “Synthesis and biological evaluation of 4-piperidinecarboxylate and 4-piperidinecyanide derivatives for T-type calcium channel blockers” (Bioorg Med Chem Lett, 2011).
Calls of active or inactive are those of the source. The calls are words filed in the database; no cut-off is given here.

Assays:
[1] = target: Voltage-gated inwardly rectifying potassium channel KCNH2 (Homo sapiens, UniProt Q12809); assay: Inhibition of human ERG by patch clamp assay
Sequence of Voltage-gated inwardly rectifying potassium channel KCNH2 (Q12809 whole entry): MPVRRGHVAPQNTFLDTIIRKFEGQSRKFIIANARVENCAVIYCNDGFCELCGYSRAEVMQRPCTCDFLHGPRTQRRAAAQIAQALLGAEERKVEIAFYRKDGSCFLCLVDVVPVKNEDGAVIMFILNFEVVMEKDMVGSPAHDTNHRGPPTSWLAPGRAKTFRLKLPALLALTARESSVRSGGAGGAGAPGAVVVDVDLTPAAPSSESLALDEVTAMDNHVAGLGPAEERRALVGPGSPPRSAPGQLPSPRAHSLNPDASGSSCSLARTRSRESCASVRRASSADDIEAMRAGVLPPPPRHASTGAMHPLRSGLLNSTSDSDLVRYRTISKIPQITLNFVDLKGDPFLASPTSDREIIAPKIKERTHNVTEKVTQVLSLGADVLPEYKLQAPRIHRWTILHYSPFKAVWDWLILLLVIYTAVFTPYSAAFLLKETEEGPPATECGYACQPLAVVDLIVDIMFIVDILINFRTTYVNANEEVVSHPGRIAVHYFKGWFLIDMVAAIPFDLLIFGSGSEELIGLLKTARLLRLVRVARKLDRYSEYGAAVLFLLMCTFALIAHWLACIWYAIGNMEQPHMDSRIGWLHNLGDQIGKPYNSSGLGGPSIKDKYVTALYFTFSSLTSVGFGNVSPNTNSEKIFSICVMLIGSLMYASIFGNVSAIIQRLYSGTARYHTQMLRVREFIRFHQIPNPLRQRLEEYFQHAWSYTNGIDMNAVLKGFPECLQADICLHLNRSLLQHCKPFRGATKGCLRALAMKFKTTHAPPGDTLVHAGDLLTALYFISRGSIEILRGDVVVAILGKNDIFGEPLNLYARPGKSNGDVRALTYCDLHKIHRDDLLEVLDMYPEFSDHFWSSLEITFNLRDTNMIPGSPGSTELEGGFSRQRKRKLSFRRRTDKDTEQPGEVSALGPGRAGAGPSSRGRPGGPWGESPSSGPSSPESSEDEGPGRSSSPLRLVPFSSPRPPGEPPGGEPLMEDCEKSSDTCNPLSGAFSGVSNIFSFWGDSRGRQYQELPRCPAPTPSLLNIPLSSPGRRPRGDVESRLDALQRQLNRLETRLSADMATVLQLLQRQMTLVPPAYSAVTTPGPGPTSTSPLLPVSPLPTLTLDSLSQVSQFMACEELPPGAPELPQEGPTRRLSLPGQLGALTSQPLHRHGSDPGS

[2] = target: T1, Voltage-dependent T-type calcium channel subunit alpha-1G (Homo sapiens, UniProt O43497); assay: Inhibition of T-type calcium channel alpha1G expressed in human HEK293 cells assessed as KCl-induced depolarization at 10 uM after 60 mins by FDSS6000 assay; type: cell-based
T1 sequence (O43497 whole entry): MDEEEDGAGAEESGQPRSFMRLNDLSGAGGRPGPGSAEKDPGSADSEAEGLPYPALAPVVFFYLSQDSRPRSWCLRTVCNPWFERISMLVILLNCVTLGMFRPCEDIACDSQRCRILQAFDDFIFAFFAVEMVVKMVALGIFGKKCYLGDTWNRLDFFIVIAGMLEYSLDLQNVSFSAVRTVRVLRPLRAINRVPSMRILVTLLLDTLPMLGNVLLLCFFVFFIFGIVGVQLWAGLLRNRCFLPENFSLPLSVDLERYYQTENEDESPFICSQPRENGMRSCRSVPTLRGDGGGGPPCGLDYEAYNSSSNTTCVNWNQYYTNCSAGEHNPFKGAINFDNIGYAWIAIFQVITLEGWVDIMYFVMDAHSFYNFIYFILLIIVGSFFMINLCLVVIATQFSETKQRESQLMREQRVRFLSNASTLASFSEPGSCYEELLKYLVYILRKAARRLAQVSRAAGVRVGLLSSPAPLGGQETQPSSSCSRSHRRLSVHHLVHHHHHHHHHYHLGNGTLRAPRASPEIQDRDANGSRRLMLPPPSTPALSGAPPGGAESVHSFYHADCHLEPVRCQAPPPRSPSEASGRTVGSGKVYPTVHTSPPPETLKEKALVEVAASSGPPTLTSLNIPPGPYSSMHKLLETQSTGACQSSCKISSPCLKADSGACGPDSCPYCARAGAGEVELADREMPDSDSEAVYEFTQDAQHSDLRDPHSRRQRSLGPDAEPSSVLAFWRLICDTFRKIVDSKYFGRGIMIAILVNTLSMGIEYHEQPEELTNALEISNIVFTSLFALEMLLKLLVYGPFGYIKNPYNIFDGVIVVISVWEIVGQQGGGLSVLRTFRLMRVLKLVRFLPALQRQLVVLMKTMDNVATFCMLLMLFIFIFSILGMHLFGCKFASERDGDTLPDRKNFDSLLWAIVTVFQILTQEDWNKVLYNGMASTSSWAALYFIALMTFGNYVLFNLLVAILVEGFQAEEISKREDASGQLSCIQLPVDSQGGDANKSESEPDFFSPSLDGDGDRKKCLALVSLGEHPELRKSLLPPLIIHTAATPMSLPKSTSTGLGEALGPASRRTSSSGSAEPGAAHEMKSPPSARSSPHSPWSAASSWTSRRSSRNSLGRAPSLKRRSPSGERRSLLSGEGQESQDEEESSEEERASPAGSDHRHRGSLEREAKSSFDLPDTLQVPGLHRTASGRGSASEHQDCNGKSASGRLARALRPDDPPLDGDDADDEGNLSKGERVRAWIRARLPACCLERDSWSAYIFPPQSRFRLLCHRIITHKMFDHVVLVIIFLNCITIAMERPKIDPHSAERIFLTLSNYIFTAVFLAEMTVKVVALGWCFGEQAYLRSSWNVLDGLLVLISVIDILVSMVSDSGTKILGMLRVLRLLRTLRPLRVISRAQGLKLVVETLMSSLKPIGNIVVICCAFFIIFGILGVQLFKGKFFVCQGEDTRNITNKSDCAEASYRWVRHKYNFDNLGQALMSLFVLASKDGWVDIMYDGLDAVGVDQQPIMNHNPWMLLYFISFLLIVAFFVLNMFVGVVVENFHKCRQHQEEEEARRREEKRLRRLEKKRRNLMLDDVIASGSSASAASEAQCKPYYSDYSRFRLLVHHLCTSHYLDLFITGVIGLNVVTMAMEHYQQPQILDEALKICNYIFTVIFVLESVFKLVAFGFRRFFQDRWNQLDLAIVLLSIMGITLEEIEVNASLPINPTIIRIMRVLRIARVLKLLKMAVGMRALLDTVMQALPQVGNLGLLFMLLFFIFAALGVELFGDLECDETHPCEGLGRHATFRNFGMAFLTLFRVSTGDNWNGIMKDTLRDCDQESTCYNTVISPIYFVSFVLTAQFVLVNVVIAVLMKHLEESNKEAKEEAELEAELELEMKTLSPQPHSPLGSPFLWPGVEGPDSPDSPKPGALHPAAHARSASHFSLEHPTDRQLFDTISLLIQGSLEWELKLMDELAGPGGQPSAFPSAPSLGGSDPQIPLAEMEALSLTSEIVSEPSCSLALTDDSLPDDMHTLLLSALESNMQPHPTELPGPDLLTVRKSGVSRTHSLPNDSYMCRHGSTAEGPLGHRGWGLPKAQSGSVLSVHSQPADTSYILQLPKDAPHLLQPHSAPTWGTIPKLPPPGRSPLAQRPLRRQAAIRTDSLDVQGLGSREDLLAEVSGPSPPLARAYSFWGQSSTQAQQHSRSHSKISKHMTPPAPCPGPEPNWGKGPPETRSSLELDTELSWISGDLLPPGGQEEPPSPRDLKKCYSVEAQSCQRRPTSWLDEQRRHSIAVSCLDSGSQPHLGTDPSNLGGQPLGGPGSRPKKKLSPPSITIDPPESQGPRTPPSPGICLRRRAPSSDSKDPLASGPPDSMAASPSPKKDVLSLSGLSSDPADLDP

[3] = target: T1, Voltage-dependent T-type calcium channel subunit alpha-1G; assay: Inhibition of T-type calcium channel alpha1G expressed in human HEK293 cells assessed as KCl-induced depolarization after 60 mins by FDSS6000 assay; type: cell-based
[4] = Metabolic stability in human hepatic microsomes at 1 uM after 60 mins by LC-MS/MS analysis; type: ADME, Liver; conditions: 1 h
Summary of the method: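 Human liver microsomes (0.5 mg/ml) with compound (1 μM) in 0.1 M potassium phosphate, pH 7.4, at 37 °C; started with β-NADPH (1.2 mM). Sampled at 0, 5, 15, 30 and 60 min, quenched with acetonitrile containing internal standard, analysed by LC–MS/MS. Reported as % parent remaining; mean of duplicate experiments.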

[5] = tested on: Rattus norvegicus; assay: Antiallodynic activity in rat spinal nerve ligation model of neuropathic pain assessed as inhibition of cold allodynia at 100 mg/kg, po after 5 hrs; type: functional, organism-based; parameters: dose 100 mg/kg
Summary of the method: (§1)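 Rats with induced neuropathic pain, dosed orally at 100 mg/kg (n = 5 per group), with gabapentin 100 mg/kg po as reference. Mechanical and cold allodynia were followed over days after nerve injury and hours after dosing. Significance was tested by unpaired t-test (P < 0.05).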

[6] = tested on: Rattus norvegicus; assay: Antiallodynic activity in rat spinal nerve ligation model of neuropathic pain assessed as suppression of mechanical allodynia at 100 mg/kg, po after 5 hrs; type: functional, organism-based; parameters: dose 100 mg/kg; summary of the method: as §1

| Structure (SMILES) | IC50 [1] [nM] | inhibition [2] [%] | further results |
| --- | --- | --- | --- |
| COC(=O)C1(CNC(=O)c2cc(Cl)cc(Cl)c2)CCN(CC2=Cc3ccccc3OC2(C)C)CC1 | 13800 | 33.9 |  |
| CC(C)Cc1cc(C(=O)NCC2(C#N)CCN(Cc3cccc(C(F)(F)F)c3)CC2)nn1-c1ccccc1 |  | 15.8 |  |
| COC(=O)C1(CNC(=O)c2cc(Cl)cc(Cl)c2)CCN(Cc2ccccc2C(F)(F)F)CC1 |  | 44.1 |  |
| COC(=O)C1(CNC(=O)c2cc(OC)cc(OC)c2)CCN(CCc2ccccc2)CC1 |  | 65 |  |
| N#CC1(CNC(=O)c2cc(Cl)cc(Cl)c2)CCN(Cc2ccc(C(F)(F)F)cc2)CC1 |  | 8.7 |  |
| COC(=O)C1(CNC(=O)c2cc(Cl)cc(Cl)c2)CCN(Cc2cccc(OC)c2)CC1 | 360 | 73 |  |
| COC(=O)C1(CNC(=O)c2cc(OC)cc(OC)c2)CCN(Cc2ccc(OC)cc2)CC1 | 480 | 59 |  |
| COc1ccc(CN2CCC(C#N)(CNC(=O)c3cc(OC)cc(OC)c3)CC2)cc1 |  | 53 |  |
| COc1cccc(CN2CCC(C#N)(CNC(=O)c3cc(CC(C)C)n(-c4ccccc4)n3)CC2)c1 | 1500 | 60.4 |  |
| COc1cc(OC)cc(C(=O)NCC2(C(=O)O)CCN(Cc3ccc(C(F)(F)F)cc3)CC2)c1.Cl |  |  | IC50 [3]: 7310 nM; Stability [4]: Stable; inhibition [5]: Active; Activity [6]: Active |
| COC(=O)C1(CNC(=O)c2cc(OC)cc(OC)c2)CCN(Cc2cccc(OC)c2)CC1 | 310 | 56.2 |  |
| CC(C)Cc1cc(C(=O)NCC2(C#N)CCN(Cc3ccc(C(F)(F)F)cc3)CC2)nn1-c1ccccc1 |  | 13.9 |  |
| COc1cc(OC)cc(C(=O)NCC2(C#N)CCN(CC3=Cc4ccccc4OC3(C)C)CC2)c1 | 4730 | 44.3 |  |
| COC(=O)C1(CNC(=O)c2cc(Cl)cc(Cl)c2)CCN(CCc2ccccc2)CC1 |  | 77.2 |  |
| N#CC1(CNC(=O)c2cc(Cl)cc(Cl)c2)CCN(Cc2ccccc2C(F)(F)F)CC1 |  | 9.99 |  |
| COc1ccc(CN2CCC(C#N)(CNC(=O)c3cc(Cl)cc(Cl)c3)CC2)cc1 |  | 16.1 |  |
| CC(C)Cc1cc(C(=O)NCC2(C#N)CCN(CCc3ccccc3)CC2)nn1-c1ccccc1 |  | 61.9 |  |
| COc1cccc(CN2CCC(C#N)(CNC(=O)c3cc(OC)cc(OC)c3)CC2)c1 |  | 60.4 |  |
| COC(=O)C1(CNC(=O)c2cc(Cl)cc(Cl)c2)CCN(Cc2ccc(OC)cc2)CC1 |  | 74.5 |  |
| COC(=O)C1(CNC(=O)c2cc(Cl)cc(Cl)c2)CCN(Cc2ccc(C(F)(F)F)cc2)CC1 | 290 | 43.3 |  |
| COc1cc(OC)cc(C(=O)NCC2(C#N)CCN(Cc3ccccc3OC)CC2)c1 | 920 | 50.9 |  |

| Structure (SMILES) | IC50 [1] [nM] | inhibition [2] [%] | further results |
| --- | --- | --- | --- |
| COC(=O)C1(CNC(=O)c2cc(OC)cc(OC)c2)CCN(Cc2cccc(C(F)(F)F)c2)CC1 | 2800 | 72 | Stability [4]: Unstable |
| CC(C)Cc1cc(C(=O)NCC2(C#N)CCN(Cc3ccccc3C(F)(F)F)CC2)nn1-c1ccccc1 | 4760 | 45.4 |  |
| COC(=O)C1(CNC(=O)c2cc(Cl)cc(Cl)c2)CCN(Cc2ccccc2OC)CC1 | 160 | 68.5 |  |
| COc1cc(OC)cc(C(=O)NCC2(C#N)CCN(Cc3cccc(C(F)(F)F)c3)CC2)c1 |  | 15.8 |  |
| CC1(C)Oc2ccccc2C=C1CN1CCC(C#N)(CNC(=O)c2cc(Cl)cc(Cl)c2)CC1 |  | 13.6 |  |
| COc1cc(OC)cc(C(=O)NCC2(C#N)CCN(CCc3ccccc3)CC2)c1 | 1570 | 61.9 | Stability [4]: Unstable |
| N#CC1(CNC(=O)c2cc(Cl)cc(Cl)c2)CCN(Cc2cccc(C(F)(F)F)c2)CC1 |  | 8.76 |  |
| COc1cc(OC)cc(C(=O)NCC2(C#N)CCN(Cc3ccc(C(F)(F)F)cc3)CC2)c1 |  | 13.9 |  |
| COc1cc(OC)cc(C(=O)NCC2(C#N)CCN(Cc3ccccc3C(F)(F)F)CC2)c1 | 4760 | 45.4 |  |
| COc1cccc(CN2CCC(C#N)(CNC(=O)c3cc(Cl)cc(Cl)c3)CC2)c1 |  | 8.33 |  |
| COC(=O)C1(CNC(=O)c2cc(OC)cc(OC)c2)CCN(Cc2ccc(C(F)(F)F)cc2)CC1 |  | 64.3 | IC50 [3]: 4180 nM; Stability [4]: Unstable |
| COC(=O)C1(CNC(=O)c2cc(OC)cc(OC)c2)CCN(Cc2ccccc2OC)CC1 | 1900 | 46.8 |  |
| CC(C)Cc1cc(C(=O)NCC2(C#N)CCN(CC3=Cc4ccccc4OC3(C)C)CC2)nn1-c1ccccc1 | 4730 | 44.3 |  |
| COC(=O)C1(CNC(=O)c2cc(Cl)cc(Cl)c2)CCN(Cc2cccc(C(F)(F)F)c2)CC1 |  | 72 |  |
| COc1ccccc1CN1CCC(C#N)(CNC(=O)c2cc(Cl)cc(Cl)c2)CC1 |  | 19.3 |  |
| COc1ccc(CN2CCC(C#N)(CNC(=O)c3cc(CC(C)C)n(-c4ccccc4)n3)CC2)cc1 |  | 53 |  |
| COC(=O)C1(CNC(=O)c2cc(OC)cc(OC)c2)CCN(Cc2ccccc2C(F)(F)F)CC1 | 4980 | 63.6 | Stability [4]: Unstable |
| N#CC1(CNC(=O)c2cc(Cl)cc(Cl)c2)CCN(CCc2ccccc2)CC1 | 360 | 71.8 |  |
| NCC1(CC(=O)O)CCCCC1 |  |  | inhibition [5]: Active; Activity [6]: Active |
| COC(=O)C1(CNC(=O)c2cc(OC)cc(OC)c2)CCN(CC2=Cc3ccccc3OC2(C)C)CC1 |  | 58 |  |
| COc1ccccc1CN1CCC(C#N)(CNC(=O)c2cc(CC(C)C)n(-c3ccccc3)n2)CC1 |  | 50.9 |  |
